In the RNAGym collection of RNA variant scans (doi:10.1126/science.aae0568):
Fewer inactive variants are shown than the library holds.

B1: tRNA (parent)
chain: GUUCCGUUGGCGUAAUGGUAACGCGUCUCCCUCCUAAGGAGAAGACUGCGGGUUCGAGUCCCGUACGGAACG

Variants of: B1
Experiment: yeast fitness relative to wild type (ratio to wild type); higher = fitter; tRNA-Arg(CCU), competitive growth, 37 C, YPD
How it was run: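 Gene amplicons from the start population and from each of six end populations were read by 100-nucleotide paired-end sequencing. Those end populations came from pooled Saccharomyces cerevisiae strains carrying tRNA-Arg(CCU) gene variants at the native locus, competed in YPD at 37°C for 24 hours. Fitness relative to wild type was worked out from changes in genotype frequencies. Genotypes needed ≥ 100 starting reads, and estimates < 0.5 were set to 0.5.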
C24A A36U A37C showed a yeast fitness of no more than 0.5.
G23C A42G G67A gave a yeast fitness of no more than 0.5.
Work on G23C G56A A57G yielded a yeast fitness of no more than 0.5.
Variant G23C A37G G44C A45C G50A C55G C66A has a yeast fitness of no more than 0.5.
With C24A C29U G50A A65G C66U the yeast fitness was no more than 0.5.
Variant C24A C31G C34U G68A has a yeast fitness of no more than 0.5.
With C24A C31G G38C the yeast fitness was no more than 0.5.
Work on G23C C31U C55A yielded a yeast fitness of no more than 0.5.
For G23C G58C, the yeast fitness was 0.669.
G23C C34A A36C A37C A40C G67U showed a yeast fitness of no more than 0.5.
For G23C A42C, the yeast fitness was 0.721.
Variant C24A C29U A36U C55U has a yeast fitness of no more than 0.5.
C24A C31U A42C showed a yeast fitness of 0.529.
Work on G23C A45U G51C yielded a yeast fitness of no more than 0.5.
With G23C C29A C49U the yeast fitness was 0.596.
G23C C33U A43U A45C showed a yeast fitness of no more than 0.5.
In the case of C24A A57G, the yeast fitness is reported as 0.601.
With C24A A57C the yeast fitness was no more than 0.5.
Work on G23A U32C A42G U54G C62U yielded a yeast fitness of no more than 0.5.
In the case of G23C C33U A42G A43C U64A C66A A69C A70C, the yeast fitness is reported as no more than 0.5.
For C24A A36G A37G A69U, the yeast fitness was no more than 0.5.
C24A A36G A37G A69C showed a yeast fitness of no more than 0.5.
For C24A C31U A36G A37G G48A U53G, the yeast fitness was 0.653.
C24A A42U G44A gave a yeast fitness of 0.581.
G23C C33G A42U G56U C62U gave a yeast fitness of no more than 0.5.
Work on C24A C29G G51C U54A yielded a yeast fitness of no more than 0.5.
G23C G48C A69U gave a yeast fitness of no more than 0.5.
For G23C G38C G52C G58A, the yeast fitness was no more than 0.5.
In the case of G23C A37U U47C U54C C66U, the yeast fitness is reported as no more than 0.5.
Variant G23C C27U C30U has a yeast fitness of 0.53.
C24A C29G C30G C49U gave a yeast fitness of no more than 0.5.
For G23C C29G C33U C46U C55U, the yeast fitness was no more than 0.5.
In the case of C24A C27A U28A A70U, the yeast fitness is reported as no more than 0.5.
With G23C C30G A65C the yeast fitness was no more than 0.5.
With G23C U54A the yeast fitness was no more than 0.5.
G23C U54G showed a yeast fitness of no more than 0.5.
G23C C60G G68C gave a yeast fitness of no more than 0.5.
In the case of C24A A37G C55U C60G, the yeast fitness is reported as no more than 0.5.
G23C A70C showed a yeast fitness of 0.73.
G23C U28A G39A G48A C61G C66G showed a yeast fitness of no more than 0.5.
Work on G23U C30A C55G A57C C62G G68C yielded a yeast fitness of no more than 0.5.
G23C A57G G68A showed a yeast fitness of 0.859.
Work on C24A A69C yielded a yeast fitness of 0.724.
With C24A A69U the yeast fitness was 0.752.
G23C C62G C66A showed a yeast fitness of no more than 0.5.
Work on C24A C31U G56C yielded a yeast fitness of no more than 0.5.
G23C G39A C62G gave a yeast fitness of no more than 0.5.
With G23C C24G C34G U64A the yeast fitness was no more than 0.5.
Variant G23C C61A has a yeast fitness of no more than 0.5.
For G23C C61U, the yeast fitness was 0.703.
With G23C C61G the yeast fitness was 0.587.
G23C C30G C49U A65C showed a yeast fitness of no more than 0.5.
For G23C A42C U47A C49G, the yeast fitness was no more than 0.5.
C24A C31G C34U showed a yeast fitness of 0.616.
In the case of C24A C31A A43U C55U, the yeast fitness is reported as 0.674.
In the case of G23C C30A, the yeast fitness is reported as 0.6.
G23C C31A A36U A70C gave a yeast fitness of 0.557.
C24A C31A A65C showed a yeast fitness of no more than 0.5.
C24A A36U C61A showed a yeast fitness of 0.509.
Variant G23C A40G has a yeast fitness of 0.639.
G23C A45C gave a yeast fitness of 0.554.
For G23C A45G, the yeast fitness was 0.773.
For G23C A45C C66G, the yeast fitness was no more than 0.5.
G23A U26G C61U A69C showed a yeast fitness of 0.793.
With C24A C30U C34A A45G A57U C62U the yeast fitness was no more than 0.5.
Work on G23C U32A C49U yielded a yeast fitness of no more than 0.5.
Variant C24A C30U U64G has a yeast fitness of no more than 0.5.
G23C C31A gave a yeast fitness of 0.633.
Work on G23C C31G yielded a yeast fitness of 0.654.
Variant G23A U32C has a yeast fitness of 0.628.
C24A A36U G41C gave a yeast fitness of no more than 0.5.
G23C C33G C46A gave a yeast fitness of 0.53.
Variant G23C C27G C31A A45U G67A has a yeast fitness of no more than 0.5.
G23C C34U A36U C55A showed a yeast fitness of 0.581.
In the case of G23C C27G U35G C62A, the yeast fitness is reported as 0.59.
In the case of G23A U59C G68A, the yeast fitness is reported as no more than 0.5.
In the case of G23C C34U A36U C49A C66U, the yeast fitness is reported as no more than 0.5.
C24A A37G A57C showed a yeast fitness of no more than 0.5.
With C24A A43U G52A the yeast fitness was no more than 0.5.
In the case of C24A A42U, the yeast fitness is reported as 0.659.
G23C C29G A43U G50A G68U showed a yeast fitness of no more than 0.5.
In the case of G23C C27A G56A A57U A69U, the yeast fitness is reported as no more than 0.5.
G23C C27G C31U gave a yeast fitness of no more than 0.5.
C24A C33A C66A gave a yeast fitness of 0.533.
Variant G23C C27A A45G G51C G68A has a yeast fitness of 0.701.
G23C U32A A69C gave a yeast fitness of no more than 0.5.
For G23U A45G, the yeast fitness was 0.579.
Work on G23C A57G G63C A65U yielded a yeast fitness of no more than 0.5.
For G23C C49G A70C, the yeast fitness was no more than 0.5.
For G23C C29U C49A, the yeast fitness was no more than 0.5.
Work on G23C C29U yielded a yeast fitness of 0.604.
G23C C29A gave a yeast fitness of 0.548.
In the case of G23C A37U U47C C60G C66U, the yeast fitness is reported as no more than 0.5.
Variant G23A G63A A65G has a yeast fitness of 0.524.
Work on G23C C49G C62U yielded a yeast fitness of no more than 0.5.
For G23U C33G G58C, the yeast fitness was no more than 0.5.
Work on C24A C29A G44A C46G yielded a yeast fitness of 0.583.
In the case of G23C C24G C34G, the yeast fitness is reported as no more than 0.5.
C24A A40G G48A C49A C61G gave a yeast fitness of no more than 0.5.
With G23C C55G G67A the yeast fitness was 0.526.
Work on G23C C33G A42U C66A yielded a yeast fitness of 0.643.
For G23C U47C C60G, the yeast fitness was no more than 0.5.
C24A C29G C60U gave a yeast fitness of no more than 0.5.
With G23C A57G the yeast fitness was 0.677.
G23C C49U showed a yeast fitness of 0.71.
Variant G23C C31G A40U G51A A57C has a yeast fitness of no more than 0.5.
G23C U28A A36C showed a yeast fitness of no more than 0.5.
For G23C A69C, the yeast fitness was 0.612.
G23C A69U gave a yeast fitness of 0.737.
With G23C G50A C61U the yeast fitness was no more than 0.5.
With C24A C29G U35A A43C the yeast fitness was 0.929.
Work on C24A A40G C49A A65C yielded a yeast fitness of no more than 0.5.
For G23C C60G, the yeast fitness was no more than 0.5.
In the case of G23C C60A, the yeast fitness is reported as 0.72.
Variant G23C C60U has a yeast fitness of no more than 0.5.
Work on C24A C29G A43C C60U yielded a yeast fitness of 0.648.
G23C C24G C33G A40U C49A gave a yeast fitness of no more than 0.5.
With C24A A40G C49A C61G the yeast fitness was 0.53.
Variant G23C C24U A36G A57U G63A has a yeast fitness of no more than 0.5.
With G23U G38C A57G the yeast fitness was no more than 0.5.
G23C C29A A45U gave a yeast fitness of no more than 0.5.
C24A A70C gave a yeast fitness of 0.8.
In the case of C24A A36G A43G A57G, the yeast fitness is reported as no more than 0.5.
G23U C24G C27U A69C gave a yeast fitness of no more than 0.5.
In the case of C24A C27G C29G, the yeast fitness is reported as 0.639.
G23A U54A showed a yeast fitness of 0.605.
With G23A U54C the yeast fitness was 0.533.
Work on C24A C30U C62U yielded a yeast fitness of 0.511.
C24A C31U A42C U47C gave a yeast fitness of no more than 0.5.
Work on C24A A40C yielded a yeast fitness of 0.658.
Work on C24A A40G yielded a yeast fitness of 0.551.
G23A U28A C30U A40U G52C G67A showed a yeast fitness of 0.63.
Variant G23U G63A has a yeast fitness of 0.609.
In the case of G23U C24G C62A, the yeast fitness is reported as no more than 0.5.
G23A U28C C30A C46U A70U showed a yeast fitness of no more than 0.5.
In the case of C24A C29G U35A A57U, the yeast fitness is reported as 0.515.
Work on G23C A37C C46G C66U yielded a yeast fitness of no more than 0.5.
With G23C G25A C30G A65C the yeast fitness was no more than 0.5.
C24A C30U A65G A69U showed a yeast fitness of no more than 0.5.
With G23C C61G G68C the yeast fitness was 0.5.
For G23C U26C C27U A42U, the yeast fitness was 0.566.
In the case of G23C C30G G67A, the yeast fitness is reported as no more than 0.5.
G23C C46A G56A C62U gave a yeast fitness of 0.758.
With G23C G44C C49U A57C the yeast fitness was no more than 0.5.
For C24A A57C C60U G67C, the yeast fitness was no more than 0.5.
G23C U59A showed a yeast fitness of 0.704.
For G23C A42C U47A C49G A69U A70U, the yeast fitness was no more than 0.5.
G23C G52C showed a yeast fitness of 0.523.
Variant G23C G52A has a yeast fitness of no more than 0.5.
Variant G23U A42C has a yeast fitness of 0.74.
For G23C C24G G63C A65U, the yeast fitness was no more than 0.5.
In the case of G23A U35G G58A, the yeast fitness is reported as no more than 0.5.
For G23C C27G U53C C61A G68A, the yeast fitness was no more than 0.5.
For G23C C30G A70G, the yeast fitness was no more than 0.5.
For C24A C27A U28A, the yeast fitness was 0.53.
Work on G23C C66U yielded a yeast fitness of 0.723.
C24A C31U G38A G58C gave a yeast fitness of no more than 0.5.
Work on G23A U35G A70C yielded a yeast fitness of no more than 0.5.
With G23C A43U C61U G68A the yeast fitness was 0.52.
In the case of C24A C29U C61U C66G, the yeast fitness is reported as 0.544.
For C24A C31G G51C C55U G58C A70U, the yeast fitness was no more than 0.5.
Variant G23C C24G G50A has a yeast fitness of 0.585.
G23C C55G C60A gave a yeast fitness of no more than 0.5.
C24A A65C showed a yeast fitness of 0.725.
In the case of G23U A43G, the yeast fitness is reported as 0.758.
G23U A43C gave a yeast fitness of 0.605.
For G23U C24G C27U C62G C66G, the yeast fitness was no more than 0.5.
